According to ChEMBL document CHEMBL3585248, “Amorfrutins Are Natural PPARγ Agonists with Potent Anti-inflammatory Properties” (J Nat Prod, 2015):
Calls of active or inactive are those of the source. No cut-off for these calls is given here.

Columns and labels:
[1] = tested on: HT-29; experiment: Cytotoxicity against human HT-29 cells assessed as reduction in cell viability after 54 hrs by CytoTox-Glo assay; settings: HT-29, 54 h
[2] = tested on: HT-29; experiment: Cytotoxicity against human HT-29 cells assessed as cell viability up to 5 uM after 54 hrs by CytoTox-Glo assay; format: cell-based; settings: ht-29, 54 h
[3] = biological target: T1, Peroxisome proliferator-activated receptor gamma (Homo sapiens) (UniProt P37231); experiment: Agonist activity at PPARgamma in human HT29 cells assessed as reduction in TNFalpha-induced MIP3alpha gene expression in at 10 uM after 48 hrs by ELISA; format: cell-based; settings: HT-29
T1 sequence (whole entry): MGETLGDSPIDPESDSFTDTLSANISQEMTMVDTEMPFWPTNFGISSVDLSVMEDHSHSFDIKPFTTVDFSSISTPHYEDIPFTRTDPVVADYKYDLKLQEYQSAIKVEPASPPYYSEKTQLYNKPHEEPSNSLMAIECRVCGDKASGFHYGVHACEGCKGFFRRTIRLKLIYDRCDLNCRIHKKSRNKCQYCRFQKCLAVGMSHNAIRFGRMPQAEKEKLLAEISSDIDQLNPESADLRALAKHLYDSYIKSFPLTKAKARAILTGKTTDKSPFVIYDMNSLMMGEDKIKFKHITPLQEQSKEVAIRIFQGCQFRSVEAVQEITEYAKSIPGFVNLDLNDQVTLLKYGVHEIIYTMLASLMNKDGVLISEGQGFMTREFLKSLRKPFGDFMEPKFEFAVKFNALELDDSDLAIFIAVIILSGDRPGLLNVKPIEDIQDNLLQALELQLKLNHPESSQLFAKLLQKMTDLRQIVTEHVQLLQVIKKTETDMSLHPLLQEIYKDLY
Summary of the method: (§1)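 HT-29 cells in DMEM-F12 with 5% FBS, seeded a day ahead; 10 μM compound or 0.1% DMSO control for 48 h, then 1 ng/mL TNF-α for 6 h. Culture supernatants centrifuged at 4 °C, stored at −80 °C. Secreted MIP-3α/CCL20, IL-8 and GRO-α quantified by ELISA. Mean ± SD; compared with TNF-α alone.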

[4] = biological target: T1, Peroxisome proliferator-activated receptor gamma (Homo sapiens); experiment: Agonist activity at PPARgamma in human HT29 cells assessed as reduction in TNFalpha-induced GROgamma gene expression at 10 uM after 48 hrs by real-time qPCR analysis; format: cell-based; settings: HT-29
Summary of the method: (§2)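 HT-29 cells pretreated 48 h with 10 μM compound in 0.1% DMSO, then stimulated 6 h with 1 ng/mL TNF-α. Total RNA isolated with DNase digestion, reverse-transcribed, then SYBR Green qPCR run for 40 cycles. Expression normalized to GAPDH by 2−ΔΔCt and reported relative to DMSO-treated cells. Biological triplicates, mean ± SD; one-way ANOVA with Dunnett's test.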

[5] = biological target: T1, Peroxisome proliferator-activated receptor gamma (Homo sapiens); experiment: Agonist activity at PPARgamma in human HT29 cells assessed as reduction in TNFalpha-induced COX2 gene expression at 10 uM after 48 hrs by real-time qPCR analysis; format: cell-based; settings: HT-29
Summary of the method: as §2

[6] = biological target: T1, Peroxisome proliferator-activated receptor gamma (Homo sapiens); experiment: Agonist activity at PPARgamma in human HT29 cells assessed as reduction in TNFalpha-induced IL-1beta gene expression at 10 uM after 48 hrs by real-time qPCR analysis; format: cell-based; settings: HT-29
Summary of the method: as §2

[7] = biological target: T1, Peroxisome proliferator-activated receptor gamma (Homo sapiens); experiment: Agonist activity at PPARgamma in human HT29 cells assessed as reduction in TNFalpha-induced GRO-alpha gene expression in at 10 uM after 48 hrs by ELISA; format: cell-based; settings: HT-29
Summary of the method: as §1

[8] = biological target: T1, Peroxisome proliferator-activated receptor gamma (Homo sapiens); experiment: Agonist activity at PPARgamma in human HT29 cells assessed as reduction in TNFalpha-induced IL8 gene expression in at 10 uM after 48 hrs by ELISA; format: cell-based; settings: HT-29
Summary of the method: as §1

[9] = biological target: T1, Peroxisome proliferator-activated receptor gamma (Homo sapiens); experiment: Agonist activity at PPARgamma in human HT29 cells assessed as reduction in TNFalpha-induced MIP3alpha gene expression in PPARgamma knockdown human HT29 cells at 10 uM after 48 hrs by real-time qPCR analysis; format: cell-based; settings: HT-29
Summary of the method: (§3)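 PPARγ knocked down in HT-29 cells by transfection with 30 nM siRNA, with negative-control siRNA alongside. Cells then given 10 μM compound for 48 h and 1 ng/mL TNF-α for 6 h. Marker mRNA measured by SYBR Green qPCR, normalized to GAPDH by 2−ΔΔCt. Biological triplicates.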

[10] = biological target: T1, Peroxisome proliferator-activated receptor gamma (Homo sapiens); experiment: Agonist activity at PPARgamma in human HT29 cells assessed as reduction in TNFalpha-induced MIP3alpha gene expression at 10 uM after 48 hrs by real-time qPCR analysis; format: cell-based; settings: HT-29
Summary of the method: as §2

[11] = biological target: T1, Peroxisome proliferator-activated receptor gamma (Homo sapiens); experiment: Agonist activity at PPARgamma in human HT29 cells assessed as reduction in TNFalpha-induced GROalpha gene expression at 10 uM after 48 hrs by real-time qPCR analysis; format: cell-based; settings: HT-29
Summary of the method: as §2

[12] = biological target: T1, Peroxisome proliferator-activated receptor gamma (Homo sapiens); experiment: Agonist activity at PPARgamma in human HT29 cells assessed as reduction in TNFalpha-induced IL8 gene expression in PPARgamma knockdown human HT29 cells at 10 uM after 48 hrs by real-time qPCR analysis; format: cell-based; settings: HT-29
Summary of the method: as §3

[13] = biological target: T1, Peroxisome proliferator-activated receptor gamma (Homo sapiens); experiment: Agonist activity at PPARgamma in human HT29 cells assessed as reduction in TNFalpha-induced COX2 gene expression in PPARgamma knockdown human HT29 cells at 10 uM after 48 hrs by real-time qPCR analysis; format: cell-based; settings: HT-29
Summary of the method: as §3

[14] = tested on: HT-29; experiment: Cytotoxicity against human HT-29 cells assessed as cell viability at 10 uM after 54 hrs by CytoTox-Glo assay; format: cell-based; settings: ht-29, 54 h
[15] = biological target: T1, Peroxisome proliferator-activated receptor gamma (Homo sapiens); experiment: Agonist activity at PPARgamma in human HT29 cells assessed as reduction in TNFalpha-induced IL8 gene expression at 10 uM after 48 hrs by real-time qPCR analysis; format: cell-based; settings: HT-29
Summary of the method: as §2

[16] = biological target: T1, Peroxisome proliferator-activated receptor gamma (Homo sapiens); experiment: Agonist activity at PPARgamma in human HT29 cells assessed as reduction in TNFalpha-induced GROalpha gene expression in PPARgamma knockdown human HT29 cells at 10 uM after 48 hrs by real-time qPCR analysis; format: cell-based; settings: HT-29
Summary of the method: as §3

Row | Activity [3] | inhibition [4] | inhibition [5] | inhibition [6] | Activity [7] | Activity [8] | inhibition [9] | inhibition [10] | inhibition [11] | inhibition [12] | inhibition [13] | inhibition [15] | inhibition [16] | SMILES | IC50 [1] [µM] | Activity [2] | Activity [14]
1 |  |  |  |  |  |  |  |  |  |  |  |  |  | COc1cc(CCc2ccccc2)c(C(=O)O)c(O)c1C/C=C(\C)CCC=C(C)C | 30.5 | Non-toxic | 
2 | Active | inactive | Active | inactive | Active | Active | Active | Active | Active | inactive | Active | Active | inactive | COc1cc(CCc2ccccc2)c(C(=O)O)c(O)c1CC=C(C)C [AMORFRUTIN A] | 50.8 |  | Non-toxic
